Test results published in publication PMC7683378 (Journal of autoimmunity, 2020).

What was measured:
[1] = tested on: PBMCs from HLA-DQ8 positive T1D patients; assay: Cytokine production; type: cell-based, human; details: all peptides 20 μg/ml, 48 hours, Luminex; 31 new onset DQ8 positive T1D patients
Summary of the method: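 Fresh PBMCs from heparinised blood (Ficoll) of patients genotyped for at least one DQB*03:02 allele, seeded in RPMI/10% FBS. Stimulated 48 h with InsB:9-23 or scrambled InsB:9-23, with or without RI-D-peptides or scrambled versions, all peptides at 20 μg/ml. Supernatant cytokines by Luminex, as for mouse lymphocytes. Long-standing (>10 years) DQ8 T1D patients served as controls.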

[2] = tested on: PBMCs from HLA-DQ8 positive T1D patients; assay: Lymphocyte proliferation; type: cell-based, human; details: all peptides 20 μg/ml; gated on live T-cells
Summary of the method: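 Fresh Ficoll-isolated PBMCs from patients with at least one DQB*03:02 allele, in RPMI/10% FBS. Stimulated 48 h with InsB:9-23 or scrambled InsB:9-23, with or without RI-D-peptides or scrambled versions, all at 20 μg/ml. Proliferation by CFSE as for mouse lymphocytes, gated on live T-cells. Inhibition = 100 − 100 × (proliferation with/without RI-D-peptide).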

[3] = tested on: 5KC cells (TCR specific for the InsB:9-23–DQ8 complex); assay: Cellular antigen presentation assay; type: cell-based, mouse; details: BSM cells + 5KC cells incubated with the peptide; IL-2 by Luminex
Summary of the method: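 HLA-DQ8-homozygous BSM B-cells (RPMI, 10% FBS, 37 °C, 5% CO2): 10^6 cells loaded overnight with 200 μg/ml InsB:9-23 (scrambled InsB:9-23 or gliadin as negative peptides), washed twice with PBS, then given RI-D-peptide or scrambled control for 2 h at 37 °C. 5KC mouse T-hybridoma cells with human TCR added 1:1, overnight. Supernatant IL-2 by Luminex; anti-CD3/CD28 beads as positive control; 4–5 independent experiments.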

[4] = tested on: lymphocytes from immunized SJL-DQ8 mice; assay: ELISPOT of IL-2 and IFN-γ secretion by lymphocytes of immunized SJL-DQ8 mice; type: cell-based, mouse; details: 5X10^5 lymphocytes, peptides 20 μg/ml, 48 hours
Summary of the method: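 SJL-DQ8 mice (6; 3 female, 3 male) immunised s.c. with 150 μg InsB:9-23 in CFA and boosted in IFA. 5×10^5 spleen/draining-node lymphocytes plated on nitrocellulose wells coated with 4 μg/ml IL-2 or 10 μg/ml anti-IFN-γ capture antibody, 48 h at 37 °C with peptides at 20 μg/ml. Biotinylated detection antibody 2 h, streptavidin-AP 1 h, BCIP/NBT development. Positive response: >20 net SFC/10^6 and P<0.05 (t-test, triplicates).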

[5] = tested on: recombinant HLA-DQ8 protein; type: binding, human; details: serially diluted to 0.5 μM, 48 hours at 37 °C
Summary of the method: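 DELFIA: recombinant HLA-DQ8 (0.012 mg/ml) with 10 μM biotinylated InsB:9-23, plus RI-D-peptide serially diluted to 0.5 μM final, 48 h at 37 °C in 0.1% BSA/PBS with 0.05% Triton. Then bound on nickel-coated plates 2 h at RT, washed, Eu-streptavidin 30 min at RT, washed, enhancement solution ~1 h. Time-resolved fluorescence gave percent inhibition.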

[6] = tested on: lymphocytes from immunized SJL-DQ8 mice; assay: Ex vivo cytokine production; type: cell-based, mouse; details: all peptides 20 μg/ml, 48 hours, Luminex; 20 SJL-DQ8 mice
Summary of the method: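 Lymphocytes from spleens and draining nodes of SJL-DQ8 mice (6–8 weeks) immunised s.c. with 150 μg InsB:9-23 in CFA and boosted in IFA. Plated at 2×10^5 cells/well in RPMI/10% FBS with medium, InsB:9-23 with or without RI-D-peptides or scrambled versions, or scrambled InsB:9-23, all at 20 μg/ml. Supernatants taken at 48 h, kept at −80 °C, cytokines by mouse Milliplex Luminex panel.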

[7] = tested on: recombinant HLA-DQ8 protein; assay: DELFIA immunoassay: inhibition of binding of other HLA-DQ8-binders; set-up: species or system human; details: biotinylated GAD65 or gliadin peptide with RI-D-peptide
[8] = tested on: lymphocytes from immunized SJL-DQ8 mice; assay: Ex vivo lymphocyte proliferation; type: cell-based, mouse; details: all peptides 20 μg/ml, 5 days, flow cytometry
Summary of the method: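 Spleen/draining-node cells from InsB:9-23-immunised SJL-DQ8 mice, 10^6 cells at 2×10^6/ml in 0.1% BSA/PBS, labelled with 1.5 μM CFSE for 10 min at 37 °C. Quenched with ice-cold RPMI/10% FBS, 5 min on ice, washed three times. Plated at 2×10^5 cells/well with peptides at 20 μg/ml for 5 days. Flow cytometry gated on live singlets; at least triplicates; inhibition = 100 − 100 × (proliferation with/without RI-D-peptide).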

Sequence	IFN-γ production in PBMCs stimulated with InsB:9-23 [1]	IL-2 production in PBMCs stimulated with InsB:9-23 [1]	Lymphocytes proliferation in PBMCs stimulated with InsB:9-23 (CFSE assay) [2]	Activation of 5KC T-cells (IL-2 secretion) by the peptide itself [3]	IFN-γ ELISPOT response to InsB:9-23 [4]	IL-2 ELISPOT response to InsB:9-23 [4]	Dose dependence of inhibition of InsB:9-23 binding to HLA-DQ8 [5]	IFN-γ production by lymphocytes stimulated with InsB:9-23 [6]	IL-2 production by lymphocytes stimulated with InsB:9-23 [6]	Competition with other HLA-DQ8-binders (GAD65, gliadin) [7]	Lymphocyte proliferation induced by InsB:9-23 (CFSE assay) [8]
FFGGREGCVLYLAEVLHSG [RI-EXT]	significantly suppressed	significantly suppressed	significantly suppressed	did not activate TCR	significantly decreased	significantly decreased	dose-dependent	significantly blocked	significantly blocked	competed only with InsB:9-23 and not with other HLA-DQ8-binders	significantly suppressed
GGREGCVLYLAEVGG [RI-CT]	significantly suppressed	significantly suppressed	significantly suppressed	did not activate TCR	significantly decreased	significantly decreased	dose-dependent	significantly blocked	significantly blocked	competed only with InsB:9-23 and not with other HLA-DQ8-binders	significantly suppressed
